We go through five molecules from paper PMC3960997 (Biochimica et biophysica acta, 2013).

As usually defined, the IC50 is the concentration at which inhibition is half-maximal. By Ki is commonly meant a dissociation constant, usually derived from enzyme kinetics or from competition with a known ligand. Higher therefore signals weaker binding. By Kd is commonly meant a measure of binding affinity in units of concentration.

Series [1] concerns the target T1, full length TDP-43 (Homo sapiens, UniProt Q13148). Briefly: Inhibition of bt-TG12 binding to full length TDP-43. The essentials: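 In the same Tris pH 7.0 buffer, GST-tagged full-length TDP-43 (1.6 nM) was preincubated 15-30 min at RT with test-compound dilutions. 1.0 nM biotinylated TG12 was then added for 2 hr at RT. Streptavidin Tb donor and anti-GST d2 acceptor (2.6 μg/mL) were added for 1 hr, then time-resolved fluorescence 665/620 ratio. IC50 from three-parameter dose-response fit; geometric means of four determinations.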

Series [2] concerns the target T1, full length TDP-43. Put plainly: Inhibition of UBQLN2 binding to full length TDP-43. The procedure, abridged:
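Test-compound dilutions were preincubated 15-30 min at room temperature with GST-tagged full-length TDP-43 (100 ng/mL, 1.6 nM) in 20 mM Tris pH 7.0, 2 mM MgCl₂, 0.05% CHAPS, 1% glycerol. HIS-UBQLN2 (100 ng/mL, 1.4 nM) was added for 2 hr at RT. Anti-GST Tb donor plus anti-HIS d2 acceptor were added for 1 hr. Read-out was TR-FRET 665/620 nm ratio (ex 330 nm). IC50 from three-parameter fit; geometric mean of four determinations.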

Series [3] addresses T1, full length TDP-43. Briefly: Mode of inhibition of UBQLN2 binding to full length TDP-43. The procedure, abridged:
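Saturation series: GST-tagged full-length TDP-43 (100 ng/mL, 1.6 nM) with HIS-UBQLN2 (1.0–60 nM), plus oligonucleotide (0–1 μM) or test compound (0–32 μM), 2 hr at RT. Anti-GST/anti-HIS HTRF antibodies were added for 1 hr; nonspecific binding taken without TDP-43. Global nonlinear fits to mixed versus noncompetitive inhibition models compared by F-test; Ki from global model. Duplicates, repeated at least three times.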

For series [4], the target named is T2, C-terminal TDP-43 (261-414 aa) (Homo sapiens, UniProt Q13148). Put plainly: Mode of inhibition of UBQLN2 binding to C-terminal TDP-43. The essentials:
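GST-tagged C-terminal TDP-43 (261-414 aa, 4.6 nM) was incubated 2 hr at RT with a HIS-UBQLN2 concentration series, with no test compound or 1, 3.2, 10 or 32 μM. Anti-GST/anti-HIS HTRF antibodies were added for 1 hr, then TR-FRET ratio; nonspecific binding measured without TDP-43. Saturation isotherms globally fitted to a competitive inhibition model. Duplicates, repeated at least three times.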

For series [5], the target named is T2, C-terminal TDP-43 (261-414 aa). Briefly: UBQLN2 saturation binding to C-terminal TDP-43. To be noted: read-out: KD for UBQLN2 binding to C-terminal TDP-43, C-terminal TDP-43 (261-414 aa) 4.6 nM, n=4.
Series [6] deals with T3, N-terminal TDP-43 (1-260 aa) (Homo sapiens, UniProt Q13148). Briefly: UBQLN2 saturation binding to N-terminal TDP-43. To be noted: N-terminal TDP-43 (1-260 aa) 2.2 nM, data not shown.
Series [7] concerns the target T3, N-terminal TDP-43 (1-260 aa). Briefly: Inhibition of bt-TG12 binding to N-terminal TDP-43. The conditions noted are these: 1.0 nM bt-TG12, N-terminal TDP-43 2.2 nM, n=3. The procedure, abridged: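 GST-tagged N-terminal TDP-43 (1-260 aa; 100 ng/mL, 2.2 nM) was incubated 2 hr at RT with 1.0 nM biotinylated TG12 and either unlabeled oligonucleotide (1 pM–1 μM) or HIS-UBQLN2 (0.3 pM–0.3 μM). Streptavidin Tb donor plus anti-GST d2 acceptor (2.6 μg/mL) were added for 1 hr. Normalized to % bound (0% = 1.0 μM unlabeled TG12); IC50 from three-parameter fit. Duplicates, experiment repeated three times.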

The target of series [8] is T1, full length TDP-43. Briefly: Mode of inhibition of bt-TG12 binding to full length TDP-43. To be noted: F-test comparison of global fits with the mixed inhibition model. The essentials: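 Biotinylated TG12 (3–1300 pM) was incubated 2 hr at RT with GST-tagged full-length TDP-43 (1.6 nM), without or with HIS-UBQLN2 (1.0, 3.2, 10, 32 nM). Streptavidin Tb donor and anti-GST d2 acceptor (2.6 μg/mL) were added for 1 hr; nonspecific binding measured without TDP-43. Global nonlinear fits to mixed versus noncompetitive inhibition models compared by F-test. Duplicates, repeated at least three times.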

The target of series [9] is N-terminal 6XHIS tagged full length UBQLN2 (human, UniProt Q9UHD9 1-624). Put plainly: AlphaScreen or HTRF. (In general: In Alpha technology, singlet oxygen from a donor bead excites a nearby acceptor bead.)
N-terminal 6XHIS tagged full length UBQLN2, sequence (Q9UHD9 whole entry): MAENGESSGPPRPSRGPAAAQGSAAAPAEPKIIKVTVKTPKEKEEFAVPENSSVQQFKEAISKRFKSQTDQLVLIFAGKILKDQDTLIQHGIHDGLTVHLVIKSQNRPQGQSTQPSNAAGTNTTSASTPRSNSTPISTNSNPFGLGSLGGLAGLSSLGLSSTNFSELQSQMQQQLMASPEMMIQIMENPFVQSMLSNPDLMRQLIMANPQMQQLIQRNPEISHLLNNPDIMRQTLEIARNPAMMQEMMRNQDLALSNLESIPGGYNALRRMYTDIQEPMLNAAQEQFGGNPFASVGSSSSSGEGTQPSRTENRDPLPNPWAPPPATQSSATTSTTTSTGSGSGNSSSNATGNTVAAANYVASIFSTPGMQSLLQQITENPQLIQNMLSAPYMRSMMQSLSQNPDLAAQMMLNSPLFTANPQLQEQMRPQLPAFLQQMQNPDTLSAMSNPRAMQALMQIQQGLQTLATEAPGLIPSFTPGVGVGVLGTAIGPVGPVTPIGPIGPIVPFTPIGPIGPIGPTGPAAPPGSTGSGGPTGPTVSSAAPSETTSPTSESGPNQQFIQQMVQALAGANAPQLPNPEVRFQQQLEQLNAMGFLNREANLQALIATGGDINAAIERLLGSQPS

T1 sequence (Q13148 whole entry): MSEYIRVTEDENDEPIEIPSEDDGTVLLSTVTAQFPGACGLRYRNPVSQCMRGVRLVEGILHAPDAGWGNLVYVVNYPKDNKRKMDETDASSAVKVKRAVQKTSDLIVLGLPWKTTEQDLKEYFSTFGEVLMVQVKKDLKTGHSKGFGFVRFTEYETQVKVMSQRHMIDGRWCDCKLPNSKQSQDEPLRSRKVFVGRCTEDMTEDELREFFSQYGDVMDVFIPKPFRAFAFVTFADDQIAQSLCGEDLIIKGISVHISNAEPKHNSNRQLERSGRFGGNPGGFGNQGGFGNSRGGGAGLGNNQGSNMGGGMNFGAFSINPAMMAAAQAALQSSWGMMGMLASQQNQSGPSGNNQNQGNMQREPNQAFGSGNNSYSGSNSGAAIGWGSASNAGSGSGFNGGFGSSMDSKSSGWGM
T3 sequence (Q13148 1-260): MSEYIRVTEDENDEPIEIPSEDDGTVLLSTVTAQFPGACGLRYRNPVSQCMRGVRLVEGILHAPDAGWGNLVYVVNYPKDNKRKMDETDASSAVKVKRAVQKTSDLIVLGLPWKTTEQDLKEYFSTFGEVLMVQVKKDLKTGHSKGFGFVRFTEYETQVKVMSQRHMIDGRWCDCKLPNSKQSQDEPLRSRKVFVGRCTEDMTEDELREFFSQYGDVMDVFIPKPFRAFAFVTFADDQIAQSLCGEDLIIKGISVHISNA

Consider `CN(C)CCN(C)c1cc(-c2ccccc2)nc2ccccc12` [AAQ2, N-[2-(dimethylamino)ethyl]-N-methyl-2-phenylquinolin-4-amine], for which the IC50 at full length TDP-43 [1] and at full length TDP-43 [2] was greater than 100 nM each time. The “IC50 inhibition of bt-TG12 binding to TDP-43” value on full length TDP-43 [1] (1.0 nM bt-TG12, TDP-43 1.6 nM) is listed as “no activity”. Moreover, the “IC50 inhibition of UBQLN2 binding to TDP-43” value on full length TDP-43 [2] (1.4 nM UBQLN2, TDP-43 1.6 nM) is “no activity”.
On to `COc1ccc(-c2cc(NCCCN(C)C)c3ccccc3n2)cc1` [AAQ1, (3-{[2-(4-methoxyphenyl)quinolin-4-yl]amino}propyl)dimethylamine], for which the IC50 on full length TDP-43 [1] worked out at 1000 nM; on full length TDP-43 [2], 5500 nM. Further, the “Fold less potent for inhibition of UBQLN2 binding compared to inhibition of nucleic acid binding to TDP-43” value on full length TDP-43 [2] (full length TDP-43) stood at 5 fold. In addition, the results for the inhibition constant Ki (on full length TDP-43 [3]; in series [4]) were 3400 nM and 4200 nM, respectively. For the same molecule, the “Mode of inhibition of UBQLN2 binding to full length TDP-43” value on full length TDP-43 [3] (F-test comparison of global fits with the mixed inhibition model) is recorded as “competitive”. In addition, in series [4] (C-terminal TDP-43 (261-414 aa)), the “Mode of inhibition of UBQLN2 binding to C-terminal TDP-43” value was “competitive”.
As to “UBQLN2: N-terminal 6XHIS tagged full length UBQLN2 protein, custom made by ProteinTech Group”, in [5], the Kd was found to be 8.7 nM. For the same molecule, the “UBQLN2 binding to N-terminal TDP-43” value in series [6] is recorded as “unable to detect appreciable UBQLN2 binding”. For the same molecule, the “IC50 for inhibition of bt-TG12 binding to N-terminal TDP-43” value in series [7] is “unable to inhibit”. In the series with full length TDP-43 [8], the “Mode of inhibition of bt-TG12 binding to full length TDP-43” value was “noncompetitive”.
As to “5′-CTGCTTTTTGCCTGTACTGGGTCTCTGTGGTT-3′ (DNA CTGCTTTTTGCCTGTACTGGGTCTCTGTGGTT; chemistry not given here) [TAR32, reference compound]”, the “Fold IC50 relative to TG12 for inhibition of nucleic acid binding” value with full length TDP-43 [1] (bt-TG12 binding to full length TDP-43) was ~ 10 fold. The half-inhibitory concentration (IC50) with full length TDP-43 [1] (read-out: IC50 (95% CI) inhibition of bt-TG12 binding to full length TDP-43, 1.0 nM bt-TG12, TDP-43 1.6 nM, geometric mean of four determinations (Section 2.4)) was 16 nM.

B1: Human N-terminal GST tagged C-terminal TDP-43 (261-414 aa) (domain or fragment, UniProt Q13148 261-414, looked up)
chain: EPKHNSNRQLERSGRFGGNPGGFGNQGGFGNSRGGGAGLGNNQGSNMGGGMNFGAFSINPAMMAAAQAALQSSWGMMGMLASQQNQSGPSGNNQNQGNMQREPNQAFGSGNNSYSGSNSGAAIGWGSASNAGSGSGFNGGFGSSMDSKSSGWGM
The molecule B1 showed a Kd in series [9] of 8.7 nM.
